IC50, Activity and inhibition data for nine compounds are collected here from ChEMBL document CHEMBL5030510, “Designed β-Hairpins Inhibit LDH5 Oligomerization and Enzymatic Activity” (J Med Chem, 2021).

In assay [1] the target is T1, L-lactate dehydrogenase A chain (Homo sapiens, UniProt P00338). As to the kind of experiment: Inhibition of recombinant full length N-terminal His-tagged human LDHA expressed in Escherichia coli using pyruvate as substrate and NADH as cofactor incubated for 2 hrs by fluorescence assay. Summed up:
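Reassociation activity assay: 900 nM LDHA stock in phosphate pH 7.4/EDTA/0.05% BSA, acidified 2 min with glycine pH 2.5/BSA. Peptide added in 0.25 M phosphate pH 7.6 and incubated 2 h at RT. Aliquot diluted, then pyruvate (3 mM final) and NADH (0.3 mM final) added. IC50 from dose-response fit.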

For assay [2], the target named is T1, L-lactate dehydrogenase A chain. As to the kind of experiment: Binding affinity to recombinant full length N-terminal His-tagged human LDHA expressed in Escherichia coli assessed as reduction in fluorecence recovery measured after 2 hrs by tryptophan fluorescence emission assay. Summed up:
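Intrinsic Trp fluorescence: 4 µM LDHA (stock) dissociated 2 min in 0.1 M glycine pH 2.5, then peptide added in 0.25 M phosphate pH 7.6, 1 mM EDTA. No-LDHA blank subtracted. Zero set at pH 2.5 and maximum at the pH 2.5→7.4 control. LDH5 final 0.6 µM.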

Assay [3] shares this target. As to the kind of experiment: Inhibition of recombinant full length N-terminal His-tagged human LDHA oligomerization expressed in Escherichia coli at 150 uM at pH 2.5 to 7.4 measured after 2 hrs by SDS-PAGE analysis. In short, it runs like this:
(§1)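 Oligomer state: LDHA (1.3 µM) acidified 2 min with 0.1 M glycine pH 2.5, then peptide added in 0.25 M phosphate pH 7.6, 1 mM EDTA, for 2 h at RT. Cross-linked with glutaraldehyde (5% stock), heated 3 min at 85 °C in LDS buffer, and run on 4–12% Bis-Tris gel in MES buffer.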

The target is the same in assay [4]. As to the kind of experiment: Binding affinity to recombinant full length N-terminal His-tagged human LDHA expressed in Escherichia coli assessed as reduction in fluorecence polarization at up to 10000 nM measured after 2 hrs by Alexa Fluor 488 based fluorescence polarization assay. The following applies: dose nM <=10000, time 2.0 hrs. In short, it runs like this: (§2)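 Competition FP: LDH5 held 2 min in 0.1 M glycine pH 2.5, then inhibitor added at the reassociation step with Alexa488-labeled cGm peptide (final 12 nM) in 0.25 M phosphate pH 7.6, 1 mM EDTA, with 152.5 nM LDH5. Incubated 2 h at room temperature. FP read at ex 485/em 520 nm. 100% set by probe plus LDH5 alone.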
(In fluorescence polarisation assays a small probe gives low polarisation when free and higher when bound to something large.)

The target is the same in assay [5]. As to the kind of experiment: Inhibition of recombinant full length N-terminal His-tagged human LDHA oligomerization expressed in Escherichia coli at 90 to 150 uM at pH 2.5 to 7.4 measured after 2 hrs by SDS-PAGE analysis. The following applies: dose 90-150 µM. Summed up:
as §1

Assay [6] shares this target. As to the kind of experiment: Binding affinity to recombinant full length N-terminal His-tagged human LDHA expressed in Escherichia coli assessed as reduction in fluorecence polarization measured after 2 hrs by Alexa Fluor 488 based fluorescence polarization assay. In short, it runs like this:
as §2

The target is the same in assay [7]. Kind of assay: Binding affinity to recombinant full length N-terminal His-tagged human LDHA expressed in Escherichia coli at 12 nM measured after 2 hrs by Alexa Fluor 488 based fluorescence polarization assay relative to control. Summed up:
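Direct binding FP: LDH5 two-fold serial dilution from 3.375 µM in 0.01 M phosphate pH 7.4, 1 mM EDTA. Held 2 min in glycine pH 2.5, then labeled peptide added (final 12 nM) in 0.25 M phosphate pH 7.6, 1 mM EDTA. Incubated 2 h at RT. FP read at ex 485/em 520 nm. Saturation signal fitted by non-linear regression and set as 100% binding.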

Assay [8] shares this target. Kind of assay: Binding affinity to recombinant full length N-terminal His-tagged human LDHA expressed in Escherichia coli at up to 100 uM measured after 2 hrs by Alexa Fluor 488 based fluorescence polarization assay. The following applies: dose microM <=100, time 2.0 hrs. Summed up: as §2

The structures appear in SMILES notation. Calls of active or inactive are those of the source. The calls are words filed in the database; no cut-off is given here. Where a SMILES comes first, the peptide text is derived from it. Bridges are numbered along the chain shown (N, C = ends). Some results are limits rather than exact numbers.

Regarding `CC[C@H](C)[C@@H]1NC(=O)CNC(=O)[C@H](CCCNC(=N)N)NC(=O)[C@H](Cc2ccc(O)cc2)NC(=O)[C@@H]2CSSC[C@H](NC1=O)C(=O)N[C@@H](C(C)C)C(=O)N[C@@H]([C@@H](C)O)C(=O)N[C@@H](Cc1ccc(O)cc1)C(=O)N[C@H](C(=O)N[C@@H](CCCNC(=N)N)C(=O)NCC(=O)N[C@@H](CCCNC(=N)N)C(=O)O)CSSC[C@H](NC(=O)CN)C(=O)N[C@@H](CCCNC(=N)N)C(=O)N[C@@H](CCCNC(=N)N)C(=O)N[C@@H](CC(C)C)C(=O)N2` (H-GCRRLCYRGICVTYCRGR-OH; disulfide 2-15, 6-11), the IC50 (commonly the concentration that gives 50% inhibition) in assay [1] was determined as 24.8 µM. The Activity result in assay [2] is “Dose-Dependent Effect”.
As to `O=C1N[C@](c2ccc(N3CCOCC3)cc2)(c2ccsc2)CC(O)=C1Sc1ccccc1Cl`, the inhibition result in assay [3] was “inactive”. For the same compound, the result in assay [4] was inactive.
Turning to `CC(C)C[C@@H]1NC(=O)[C@H](CCCNC(=N)N)NC(=O)[C@H](CCCNC(=N)N)NC(=O)[C@@H](NC(=O)CN)CSSC[C@@H](C(=O)N[C@@H](CCCNC(=N)N)C(=O)NCC(=O)N[C@@H](CCCNC(=N)N)C(=O)O)NC(=O)[C@H](C(C)C)NC(=O)[C@H]([C@@H](C)O)NC(=O)[C@H](Cc2ccccc2)NC(=O)[C@@H]2CSSC[C@H](NC1=O)C(=O)N[C@@H](Cc1ccc(O)cc1)C(=O)N[C@@H](CCCNC(=N)N)C(=O)N[C@@H](Cc1ccccc1)C(=O)N[C@@H](Cc1c[nH]c3ccccc13)C(=O)N2` (H-GCRRLCYRFWCFTVCRGR-OH; disulfide 2-15, 6-11), the inhibition entry in assay [3] and in assay [5] was “Active” each time. Also, the IC50 in assay [1] is 2.5 µM. Besides, the Activity entry in assay [6] is “Dose-Dependent Effect”.
With `CC(C)C[C@@H]1NC(=O)[C@H](CCCNC(=N)N)NC(=O)[C@H](CCCNC(=N)N)NC(=O)[C@@H](NC(=O)CN)CSSC[C@@H](C(=O)N[C@@H](CCCNC(=N)N)C(=O)NCC(=O)N[C@@H](CCCNC(=N)N)C(=O)O)NC(=O)[C@H](C(C)C)NC(=O)[C@H]([C@@H](C)O)NC(=O)[C@H](Cc2ccccc2)NC(=O)[C@@H]2CSSC[C@H](NC1=O)C(=O)N[C@@H]([C@@H](C)O)C(=O)NCC(=O)N[C@@H](CCC(N)=O)C(=O)N[C@@H](CCCNC(=N)N)C(=O)N2`, the half-inhibitory concentration (IC50) in assay [1] was above 40 µM.
The same measure, in the same setting: then `CC[C@H](C)[C@@H]1NC(=O)CNC(=O)[C@H](CCCNC(=N)N)NC(=O)[C@H](Cc2ccc(O)cc2)NC(=O)[C@@H]2CSSC[C@H](NC1=O)C(=O)N[C@@H](Cc1ccc(O)cc1)C(=O)N[C@@H](CCCNC(=N)N)C(=O)N[C@@H](CCCNC(=N)N)C(=O)N[C@H](C(=O)N[C@@H](CCCNC(=N)N)C(=O)NCC(=O)O)CSSC[C@H](NC(=O)[C@H](Cc1c[nH]c3ccccc13)NC(=O)[C@@H](N)CCCCN)C(=O)N[C@@H](Cc1ccccc1)C(=O)N[C@@H](CCCNC(=N)N)C(=O)N[C@@H](C(C)C)C(=O)N2`, with 29.1 µM.
On to `CC(C)C[C@@H]1NC(=O)[C@H](CCCNC(=N)N)NC(=O)[C@H](CCCNC(=N)N)NC(=O)[C@@H](NC(=O)[C@@H](N)CCCCN)CSSC[C@@H](C(=O)N[C@@H](CCCNC(=N)N)C(=O)NCC(=O)N[C@@H](CCCNC(=N)N)C(=O)O)NC(=O)[C@H](Cc2ccc(O)cc2)NC(=O)[C@H]([C@@H](C)O)NC(=O)[C@H](C(C)C)NC(=O)[C@@H]2CSSC[C@H](NC1=O)C(=O)N[C@@H](Cc1ccc(O)cc1)C(=O)N[C@@H](CCCNC(=N)N)C(=O)N[C@@H](CCC(N)=O)C(=O)N[C@@H](CCCNC(=N)N)C(=O)N2` (H-KCRRLCYRQRCVTYCRGR-OH; disulfide 2-15, 6-11), for which the results for the Activity in assay [7] and in assay [6] were 50% and “Dose-Dependent Effect”, respectively. Also, the outcome in assay [8] was Active.
`CC(=O)N1CCC[C@H]1C(=O)N[C@H](C(=O)N[C@@H](CCC(N)=O)C(=O)N[C@@H](CCCNC(=N)N)C(=O)N[C@H](C(=O)NCC(N)=O)[C@@H](C)O)C(C)C`: in assay [1], the IC50 was above 40 µM.
Take `CC(C)C[C@@H]1NC(=O)[C@H](CCCNC(=N)N)NC(=O)[C@H](CCCNC(=N)N)NC(=O)[C@@H](NC(=O)CN)CSSC[C@@H](C(=O)N[C@@H](CCCNC(=N)N)C(=O)NCC(=O)N[C@@H](CCCNC(=N)N)C(=O)O)NC(=O)[C@H](C(C)C)NC(=O)[C@H](CCC(N)=O)NC(=O)[C@H](CCCNC(=N)N)NC(=O)[C@@H]2CSSC[C@H](NC1=O)C(=O)N[C@@H](Cc1ccc(O)cc1)C(=O)N[C@@H](CCCCN)C(=O)N[C@@H](CCC(N)=O)C(=O)NCC(=O)N2`: the IC50 in assay [1] came out at 41.4 µM.
As for `CC(C)C[C@@H]1NC(=O)[C@H](CCCNC(=N)N)NC(=O)[C@H](CCCNC(=N)N)NC(=O)[C@@H](NC(=O)CN)CSSC[C@@H](C(=O)N[C@@H](CCCNC(=N)N)C(=O)NCC(=O)N[C@@H](CCCNC(=N)N)C(=O)O)NC(=O)[C@H](C(C)C)NC(=O)[C@H]([C@@H](C)O)NC(=O)[C@H](Cc2ccccc2)NC(=O)[C@@H]2CSSC[C@H](NC1=O)C(=O)N[C@@H](CC(=O)O)C(=O)N[C@@H](CCCNC(=N)N)C(=O)N[C@@H](Cc1ccccc1)C(=O)N[C@@H](C)C(=O)N2` (H-GCRRLCDRFACFTVCRGR-OH; disulfide 2-15, 6-11), in assay [1], the IC50 was above 40 µM. The result in assay [2] was inactive.
